Experimental data published in ChEMBL document CHEMBL1142636 (2000).
Activity calls are given as the source filed them.

Key:
Format in all cases: functional
[1] = tested on: K562; assay: Growth inhibition of human K562 cells
[2] = tested on: DLD-1; assay: Growth inhibition of human DLD1 cells
[3] = tested on: XF498; assay: Growth inhibition of human XF498 cells
How it was run: (§1)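 Tested at the NCI in its human disease-oriented in vitro screen of 60 tumour cell lines, following the Monks et al. methods. Activity is expressed as GI50, given as log molar values.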

[4] = tested on: HOP-18; assay: Growth inhibition of human HOP18 cells
[5] = tested on: DU-145; assay: Growth inhibition of human DU145 cells
[6] = tested on: KM12; assay: Growth inhibition of human KM12 cells
[7] = tested on: SR; assay: Growth inhibition of human SR cells; how it was run: as §1
[8] = tested on: Hs-578T; assay: Growth inhibition of human HS578T cells
[9] = tested on: NCI-H460; assay: Growth inhibition of human NCI-H460 cells
[10] = tested on: T47D; assay: Growth inhibition of human T47D cells; how it was run: as §1
[11] = tested on: OVACR5; assay: Growth inhibition of human OVACR5 cells
[12] = tested on: SNB-75; assay: Growth inhibition of human SNB75 cells; how it was run: as §1
[13] = tested on: HOP-92; assay: Growth inhibition of human HOP92 cells
[14] = tested on: SK-MEL-28; assay: Growth inhibition of human SK-MEL-28 cells; how it was run: as §1
[15] = tested on: MDA-MB-435; assay: Growth inhibition of human MDA-MB-435 cells
[16] = tested on: ACHN; assay: Growth inhibition of human ACHN cells
[17] = tested on: Malme-3M; assay: Growth inhibition of human MALME-3M cells
[18] = tested on: SK-MEL-2; assay: Growth inhibition of human SK-MEL-2 cells; how it was run: as §1
[19] = tested on: UO-31; assay: Growth inhibition of human UO31 cells; how it was run: as §1
[20] = tested on: NCI-H522; assay: Growth inhibition of human NCI-H522 cells
[21] = tested on: EKVX; assay: Growth inhibition of human EKVX cells
[22] = tested on: LOX IMVI; assay: Growth inhibition of human LOX IMVI cells
[23] = tested on: UACC-257; assay: Growth inhibition of human UACC257 cells; how it was run: as §1
[24] = tested on: PC-3; assay: Growth inhibition of human PC3 cells
[25] = tested on: SF-295; assay: Growth inhibition of human SF295 cells; how it was run: as §1
[26] = tested on: BT-549; assay: Growth inhibition of human BT549 cells
[27] = tested on: SN12C; assay: Growth inhibition of human SN12C cells; how it was run: as §1
[28] = tested on: A498; assay: Growth inhibition of human A498 cells
[29] = tested on: HOP-62; assay: Growth inhibition of human HOP62 cells
[30] = tested on: MCF7; assay: Growth inhibition of human MCF7 cells
[31] = tested on: DMS-273; assay: Growth inhibition of human DMS273 cells
[32] = tested on: SF-539; assay: Growth inhibition of human SF539 cells; how it was run: as §1
[33] = tested on: OVACR8; assay: Growth inhibition of human OVACR8 cells
[34] = tested on: SK-MEL-5; assay: Growth inhibition of human SK-MEL-5 cells; how it was run: as §1
[35] = tested on: NCI/ADR-RES; assay: Growth inhibition of human MCF7/ADR-RES cells
[36] = tested on: U-251; assay: Growth inhibition of human U251 cells; how it was run: as §1
[37] = tested on: NCI-H23; assay: Growth inhibition of human NCI-H23 cells
[38] = tested on: MDA-MB-231; assay: Growth inhibition of human MDA-MB-231 cells
[39] = tested on: MOLT-4; assay: Growth inhibition of human MOLT4 cells
[40] = tested on: NCI-H226; assay: Growth inhibition of human NCI-H226 cells
[41] = tested on: IGROV-1; assay: Growth inhibition of human IGROV1 cells
[42] = tested on: KM-20L2; assay: Growth inhibition of human KM20L2 cells
[43] = tested on: HCT-15; assay: Growth inhibition of human HCT15 cells
[44] = tested on: MDA-N; assay: Growth inhibition of human MDA-N cells
[45] = tested on: COLO 205; assay: Growth inhibition of human COLO205 cells
[46] = tested on: A549; assay: Growth inhibition of human A549 cells
[47] = tested on: SK-OV-3; assay: Growth inhibition of human SK-OV-3 cells; how it was run: as §1
[48] = tested on: HCT-116; assay: Growth inhibition of human HCT116 cells
[49] = tested on: OVACR4; assay: Growth inhibition of human OVACR4 cells
[50] = tested on: 786-0; assay: Growth inhibition of human 786-0 cells
[51] = tested on: HL-60(TB); assay: Growth inhibition of human HL60(TB) cells
[52] = tested on: RXF 393; assay: Growth inhibition of human […] cells
[53] = tested on: SW-620; assay: Growth inhibition of human SW620 cells; how it was run: as §1
[54] = tested on: RPMI8266; assay: Growth inhibition of human RPMI8266 cells
[55] = tested on: M14; assay: Growth inhibition of human M14 cells
[56] = tested on: TK-10; assay: Growth inhibition of human TK10 cells; how it was run: as §1
[57] = tested on: NCI-H322M; assay: Growth inhibition of human NCI-H322M cells
[58] = tested on: DMS144; assay: Growth inhibition of human DMS144 cells
[59] = tested on: UACC-62; assay: Growth inhibition of human UACC62 cells; how it was run: as §1
[60] = tested on: LXFL 529; assay: Growth inhibition of human LXFL529 cells
[61] = tested on: OVACR3; assay: Growth inhibition of human […] cells
[62] = tested on: CCRF-CEM; assay: Growth inhibition of human CCRF-CEM cells
[63] = tested on: M19-MEL; assay: Growth inhibition of human M19-MEL cells
[64] = tested on: CAKI-1; assay: Growth inhibition of human CAKI1 cells
[65] = tested on: SF-268; assay: Growth inhibition of human SF268 cells; how it was run: as §1
[66] = tested on: HT-29; assay: Growth inhibition of human HT29 cells
[67] = tested on: HCC 2998; assay: Growth inhibition of human HCC2998 cells
[68] = tested on: SNB-19; assay: Growth inhibition of human SNB19 cells; how it was run: as §1

Measured: Activity

COc1cc(Cn2c3ccccc3c3cc(C)c4c(c32)C=CC(C)(CCC=C(C)C)O4)cc2c1[nH]c1ccccc12 (stereo unspecified)
inactive: all assays above

Cc1cc2c([nH]c3ccccc32)c2c1OC(C)(C)[C@H]1[C@H]3CC(C)(C)Oc4c(C)cc5c6ccccc6n(c5c43)[C@@H]21
inactive: all assays above
